Six compounds from ChEMBL document CHEMBL1250442, “Inhibiting gene expression at transcription start sites in chromosomal DNA with antigene RNAs” (Nat Chem Biol, 2005) can be followed below.

Calls of active or inactive are those of the source. No cut-off for these calls is given here. Where only a bound is given, the exact number is not on record here.

Assay [1] concerns T47D. The assay can be described thus: Inhibition of PR-B gene expression in human T47D cells at 25 nM by syber green assay. The class given is functional. Summed up:
(§1)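 T47D cells plated at 80,000/well without antibiotics two days before Oligofectamine transfection with agRNA duplex (25 or 100 nM final); medium changed at 24 h, harvest day 5 unless stated otherwise. TRIzol total RNA; PR mRNA by real-time PCR with SYBR Green: 50 °C 2 min, 95 °C 10 min, 40 cycles 95 °C 15 s/60 °C 1 min.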

Assay [2] has as its system T47D. The assay can be described thus: Inhibition of PR-B gene expression in human T47D cells at 25 nM by syber green assay in presence of 10 nM estradiol. The class given is functional, cell-based.
The test system of assay [3] is T47D. The assay can be described thus: Inhibition of PR-A mRNA gene expression in human T47D cells at 100 nM by syber green assay. The class given is functional. Summed up:
as §1

Assay [4] has as its system T47D. Nature of the assay: Inhibition of PR-B mRNA gene expression in human T47D cells at 100 nM by syber green assay. The class given is functional. The essentials:
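T47D cells in RPMI-1640 with 10% FBS, NEAA, insulin, 37 °C, 5% CO2. Plated two days before transfection without antibiotics. Oligofectamine-mediated duplex RNA transfection at 100 nM final, medium changed at 24 h, harvest five days post-transfection. Total RNA extracted with TRIzol. hPR mRNA quantified by SYBR Green qPCR: 50 °C 2 min, 95 °C 10 min, then 40 cycles of 95 °C 15 s / 60 °C 1 min.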

For assay [5], the system named is T47D. Nature of the assay: Inhibition of PR-A gene expression in human T47D cells at 25 nM by syber green assay in presence of 10 nM estradiol. The class given is functional, cell-based.
The test system of assay [6] is T47D. Nature of the assay: Inhibition of PR-A gene expression in human T47D cells at 25 nM by syber green assay. The class given is functional. The essentials: as §1

A word on the inhibition: it is how much of the control response was suppressed. For the compound `Cc1cn(CC(=O)N(CCNC(=O)CN(CCNC(=O)CN(CCNC(=O)CN(CCNC(=O)CN(CCNC(=O)CN(CCNC(=O)CN(CCNC(=O)CN(CCNC(=O)CN(CCNC(=O)CN(CCNC(=O)CN(CCNC(=O)CN(CCNC(=O)CN(CCNC(=O)CN(CCNC(=O)CN(CCNC(=O)CN(CCNC(=O)CN(CCNC(=O)CN(CCNC(=O)CN(CCNC(=O)CN(CCNC(=O)CN)C(=O)Cn2cnc3c(=O)[nH]c(N)nc32)C(=O)Cn2cnc3c(=O)[nH]c(N)nc32)C(=O)Cn2cnc3c(=O)[nH]c(N)nc32)C(=O)Cn2ccc(N)nc2=O)C(=O)Cn2ccc(N)nc2=O)C(=O)Cn2ccc(=O)[nH]c2=O)C(=O)Cn2ccc(N)nc2=O)C(=O)Cn2ccc(N)nc2=O)C(=O)Cn2ccc(N)nc2=O)C(=O)Cn2ccc(=O)[nH]c2=O)C(=O)Cn2cnc3c(N)ncnc32)C(=O)Cn2cnc3c(=O)[nH]c(N)nc32)C(=O)Cn2cnc3c(N)ncnc32)C(=O)Cn2cnc3c(=O)[nH]c(N)nc32)C(=O)Cn2cnc3c(=O)[nH]c(N)nc32)C(=O)Cn2cnc3c(N)ncnc32)C(=O)Cn2cnc3c(=O)[nH]c(N)nc32)C(=O)Cn2cnc3c(=O)[nH]c(N)nc32)C(=O)Cn2cnc3c(N)ncnc32)CC(=O)NCCN(CC(=O)NCC(=O)O)C(=O)Cn2cc(C)c(=O)[nH]c2=O)c(=O)[nH]c1=O`, the inhibition at 0.025 µM in assay [1] and in assay [6] was less than 20% throughout. Moreover, the inhibition result in assay [2] and in assay [5] was “Active” throughout. Besides, the inhibition at 0.1 µM in assay [3] and in assay [4] was less than 20% in each case.
Regarding `Cc1cn(CC(=O)N(CCNC(=O)CN(CCNC(=O)CN(CCNC(=O)CN(CCNC(=O)CN(CCNC(=O)CN(CCNC(=O)CN(CCNC(=O)CN(CCNC(=O)CN(CCNC(=O)CN(CCNC(=O)CN(CCNC(=O)CN(CCNC(=O)CN(CCNC(=O)CN(CCNC(=O)CN(CCNC(=O)CN(CCNC(=O)CN(CCNC(=O)CN(CCNC(=O)CN(CCNC(=O)CN(CCNC(=O)CN)C(=O)Cn2cnc3c(=O)[nH]c(N)nc32)C(=O)Cn2ccc(N)nc2=O)C(=O)Cn2ccc(=O)[nH]c2=O)C(=O)Cn2cnc3c(=O)[nH]c(N)nc32)C(=O)Cn2ccc(N)nc2=O)C(=O)Cn2ccc(N)nc2=O)C(=O)Cn2ccc(=O)[nH]c2=O)C(=O)Cn2cnc3c(=O)[nH]c(N)nc32)C(=O)Cn2cnc3c(=O)[nH]c(N)nc32)C(=O)Cn2ccc(N)nc2=O)C(=O)Cn2ccc(N)nc2=O)C(=O)Cn2cnc3c(N)ncnc32)C(=O)Cn2cnc3c(=O)[nH]c(N)nc32)C(=O)Cn2ccc(=O)[nH]c2=O)C(=O)Cn2ccc(N)nc2=O)C(=O)Cn2ccc(N)nc2=O)C(=O)Cn2cnc3c(N)ncnc32)C(=O)Cn2ccc(N)nc2=O)C(=O)Cn2cnc3c(N)ncnc32)CC(=O)NCCN(CC(=O)NCC(=O)O)C(=O)Cn2cc(C)c(=O)[nH]c2=O)c(=O)[nH]c1=O`, the inhibition at 0.025 µM in assay [1] and in assay [6] was less than 20% throughout. Also, the inhibition result in assay [2] and in assay [5] was “Active” throughout. For the same compound, the inhibition at 0.1 µM is less than 20% in assay [3] and 28% in assay [4].
Consider `Cc1cn(CC(=O)N(CCNC(=O)CN(CCNC(=O)CN(CCNC(=O)CN(CCNC(=O)CN(CCNC(=O)CN(CCNC(=O)CN(CCNC(=O)CN(CCNC(=O)CN(CCNC(=O)CN(CCNC(=O)CN(CCNC(=O)CN(CCNC(=O)CN(CCNC(=O)CN(CCNC(=O)CN(CCNC(=O)CN(CCNC(=O)CN(CCNC(=O)CN(CCNC(=O)CN(CCNC(=O)CN(CCNC(=O)CN)C(=O)Cn2cnc3c(N)ncnc32)C(=O)Cn2cnc3c(=O)[nH]c(N)nc32)C(=O)Cn2cnc3c(=O)[nH]c(N)nc32)C(=O)Cn2cnc3c(N)ncnc32)C(=O)Cn2cnc3c(=O)[nH]c(N)nc32)C(=O)Cn2cnc3c(=O)[nH]c(N)nc32)C(=O)Cn2ccc(N)nc2=O)C(=O)Cn2cnc3c(=O)[nH]c(N)nc32)C(=O)Cn2ccc(=O)[nH]c2=O)C(=O)Cn2ccc(=O)[nH]c2=O)C(=O)Cn2cnc3c(=O)[nH]c(N)nc32)C(=O)Cn2ccc(=O)[nH]c2=O)C(=O)Cn2ccc(=O)[nH]c2=O)C(=O)Cn2cnc3c(N)ncnc32)C(=O)Cn2cnc3c(=O)[nH]c(N)nc32)C(=O)Cn2cnc3c(N)ncnc32)C(=O)Cn2cnc3c(N)ncnc32)C(=O)Cn2cnc3c(N)ncnc32)C(=O)Cn2cnc3c(=O)[nH]c(N)nc32)CC(=O)NCCN(CC(=O)NCC(=O)O)C(=O)Cn2cc(C)c(=O)[nH]c2=O)c(=O)[nH]c1=O`, for which the inhibition at 0.025 µM was 34% in assay [1] and less than 20% in assay [6]. Also, the inhibition result in assay [2] and in assay [5] was “Active” throughout. Besides, the inhibition at 0.1 µM came to 52% in assay [3] and 68% in assay [4].
Turning to `Cc1cn(CC(=O)N(CCNC(=O)CN(CCNC(=O)CN(CCNC(=O)CN(CCNC(=O)CN(CCNC(=O)CN(CCNC(=O)CN(CCNC(=O)CN(CCNC(=O)CN(CCNC(=O)CN(CCNC(=O)CN(CCNC(=O)CN(CCNC(=O)CN(CCNC(=O)CN(CCNC(=O)CN(CCNC(=O)CN(CCNC(=O)CN(CCNC(=O)CN(CCNC(=O)CN(CCNC(=O)CN(CCNC(=O)CN)C(=O)Cn2cnc3c(=O)[nH]c(N)nc32)C(=O)Cn2ccc(=O)[nH]c2=O)C(=O)Cn2ccc(=O)[nH]c2=O)C(=O)Cn2cnc3c(N)ncnc32)C(=O)Cn2cnc3c(=O)[nH]c(N)nc32)C(=O)Cn2cnc3c(N)ncnc32)C(=O)Cn2cnc3c(N)ncnc32)C(=O)Cn2cnc3c(N)ncnc32)C(=O)Cn2cnc3c(=O)[nH]c(N)nc32)C(=O)Cn2ccc(N)nc2=O)C(=O)Cn2ccc(=O)[nH]c2=O)C(=O)Cn2cnc3c(=O)[nH]c(N)nc32)C(=O)Cn2ccc(=O)[nH]c2=O)C(=O)Cn2ccc(N)nc2=O)C(=O)Cn2ccc(=O)[nH]c2=O)C(=O)Cn2cnc3c(=O)[nH]c(N)nc32)C(=O)Cn2cnc3c(=O)[nH]c(N)nc32)C(=O)Cn2ccc(N)nc2=O)C(=O)Cn2ccc(N)nc2=O)CC(=O)NCCN(CC(=O)NCC(=O)O)C(=O)Cn2cc(C)c(=O)[nH]c2=O)c(=O)[nH]c1=O`, the inhibition at 0.025 µM in assay [1] and in assay [6] was less than 20% in each case. For the same compound, the inhibition result in assay [2] and in assay [5] was “Active” throughout. Moreover, the inhibition at 0.1 µM in assay [3] and in assay [4] was less than 20% throughout.
As for `Cc1cn(CC(=O)N(CCNC(=O)CN(CCNC(=O)CN(CCNC(=O)CN(CCNC(=O)CN(CCNC(=O)CN(CCNC(=O)CN(CCNC(=O)CN(CCNC(=O)CN(CCNC(=O)CN(CCNC(=O)CN(CCNC(=O)CN(CCNC(=O)CN(CCNC(=O)CN(CCNC(=O)CN(CCNC(=O)CN(CCNC(=O)CN(CCNC(=O)CN(CCNC(=O)CN(CCNC(=O)CN(CCNC(=O)CN)C(=O)Cn2ccc(=O)[nH]c2=O)C(=O)Cn2ccc(N)nc2=O)C(=O)Cn2ccc(N)nc2=O)C(=O)Cn2ccc(N)nc2=O)C(=O)Cn2ccc(=O)[nH]c2=O)C(=O)Cn2cnc3c(N)ncnc32)C(=O)Cn2cnc3c(=O)[nH]c(N)nc32)C(=O)Cn2cnc3c(N)ncnc32)C(=O)Cn2cnc3c(=O)[nH]c(N)nc32)C(=O)Cn2cnc3c(=O)[nH]c(N)nc32)C(=O)Cn2cnc3c(N)ncnc32)C(=O)Cn2cnc3c(=O)[nH]c(N)nc32)C(=O)Cn2cnc3c(=O)[nH]c(N)nc32)C(=O)Cn2cnc3c(N)ncnc32)C(=O)Cn2cnc3c(=O)[nH]c(N)nc32)C(=O)Cn2cnc3c(=O)[nH]c(N)nc32)C(=O)Cn2ccc(N)nc2=O)C(=O)Cn2cnc3c(=O)[nH]c(N)nc32)C(=O)Cn2ccc(=O)[nH]c2=O)CC(=O)NCCN(CC(=O)NCC(=O)O)C(=O)Cn2cc(C)c(=O)[nH]c2=O)c(=O)[nH]c1=O`, the inhibition at 0.025 µM in assay [1] and in assay [6] was less than 20% each time. Moreover, the inhibition entry in assay [2] and in assay [5] was “Active” in each case. For the same compound, the results for the inhibition at 0.1 µM in assay [3] and in assay [4] were 41% and 48%, respectively.
For the compound `Cc1cn(CC(=O)N(CCNC(=O)CN(CCNC(=O)CN(CCNC(=O)CN(CCNC(=O)CN(CCNC(=O)CN(CCNC(=O)CN(CCNC(=O)CN(CCNC(=O)CN(CCNC(=O)CN(CCNC(=O)CN(CCNC(=O)CN(CCNC(=O)CN(CCNC(=O)CN(CCNC(=O)CN(CCNC(=O)CN(CCNC(=O)CN(CCNC(=O)CN(CCNC(=O)CN(CCNC(=O)CN(CCNC(=O)CN)C(=O)Cn2ccc(N)nc2=O)C(=O)Cn2cnc3c(=O)[nH]c(N)nc32)C(=O)Cn2ccc(=O)[nH]c2=O)C(=O)Cn2ccc(=O)[nH]c2=O)C(=O)Cn2cnc3c(=O)[nH]c(N)nc32)C(=O)Cn2ccc(=O)[nH]c2=O)C(=O)Cn2ccc(=O)[nH]c2=O)C(=O)Cn2cnc3c(N)ncnc32)C(=O)Cn2cnc3c(=O)[nH]c(N)nc32)C(=O)Cn2cnc3c(N)ncnc32)C(=O)Cn2cnc3c(N)ncnc32)C(=O)Cn2cnc3c(N)ncnc32)C(=O)Cn2cnc3c(=O)[nH]c(N)nc32)C(=O)Cn2ccc(N)nc2=O)C(=O)Cn2ccc(=O)[nH]c2=O)C(=O)Cn2cnc3c(=O)[nH]c(N)nc32)C(=O)Cn2ccc(=O)[nH]c2=O)C(=O)Cn2ccc(N)nc2=O)C(=O)Cn2ccc(=O)[nH]c2=O)CC(=O)NCCN(CC(=O)NCC(=O)O)C(=O)Cn2cc(C)c(=O)[nH]c2=O)c(=O)[nH]c1=O`, the inhibition at 0.025 µM in assay [1] and in assay [6] was less than 20% throughout. The inhibition result in assay [2] and in assay [5] was “Active” throughout. For the same compound, the results for the inhibition at 0.1 µM in assay [3] and in assay [4] were 29% and 26%, respectively.
